We go through 29 molecules from PubChem BioAssay AID588559 (The Scripps Research Institute Molecular Screening Center, 2011).

Calls of active or inactive are those of the source.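 The calls were made as follows: active = PAD4 enzyme activity blocked 50% or more; inactive = under 50% inhibition.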

Sequence of Protein-arginine deiminase type-4 (Homo sapiens) (Q9UM07 whole entry, looked up): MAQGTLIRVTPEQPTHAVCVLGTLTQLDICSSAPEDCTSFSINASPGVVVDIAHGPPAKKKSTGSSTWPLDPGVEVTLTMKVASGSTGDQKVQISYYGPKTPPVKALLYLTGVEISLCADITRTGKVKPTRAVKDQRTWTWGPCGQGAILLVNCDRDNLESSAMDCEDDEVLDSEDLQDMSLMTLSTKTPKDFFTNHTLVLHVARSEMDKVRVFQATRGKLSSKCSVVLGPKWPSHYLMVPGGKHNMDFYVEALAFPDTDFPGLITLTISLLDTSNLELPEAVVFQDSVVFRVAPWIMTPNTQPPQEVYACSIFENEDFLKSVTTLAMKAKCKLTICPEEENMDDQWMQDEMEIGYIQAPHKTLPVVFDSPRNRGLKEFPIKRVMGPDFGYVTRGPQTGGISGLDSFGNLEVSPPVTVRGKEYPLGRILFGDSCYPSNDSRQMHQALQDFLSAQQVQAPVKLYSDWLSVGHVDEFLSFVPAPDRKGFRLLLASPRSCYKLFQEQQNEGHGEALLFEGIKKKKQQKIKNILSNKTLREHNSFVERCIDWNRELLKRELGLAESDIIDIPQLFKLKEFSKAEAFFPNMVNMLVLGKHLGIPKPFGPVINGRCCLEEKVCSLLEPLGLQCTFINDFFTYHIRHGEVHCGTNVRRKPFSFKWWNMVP

This experiment addresses Protein-arginine deiminase type-4 (Homo sapiens) (UniProt Q9UM07). In words: PAD4 inhibitors, single-concentration test, late-stage follow-up, biochemical, BAEE substrate, colorimetric citrulline readout (AID 588559). As to conditions: recombinant PAD4, BAEE substrate, colorimetric citrulline detection; at 100 µM; stronger effect = higher value. The procedure, abridged: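 Benchmarks: DMSO vehicle control; system: recombinant PAD4; amount: PAD4 at 0.2 µM; medium: Tris pH 7.6, Ca2+ and DTT; signal: colorimetric citrulline absorbance at 540 nm; evaluation: percent inhibition of citrulline formation relative to DMSO, via citrulline standard; incubation: 15 min enzyme–compound preincubation, then 15 min BAEE reaction, 37 °C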
With `COC1=C(Br)C(=O)c2nc(-c3ccccn3)ccc2C1=O`, the inhibition – broadly, the relative decrease from the control value, in per cent – was 98%.
Next, `NC1=CC(=O)c2ccc(-c3ccccn3)nc2C1=O`: 88%; `COC(=O)c1nc(C(=O)OC)c(NC(C)=O)c(-c2ccccc2Br)c1C`: 67%.
On to `COC(=O)c1nc(C(=O)OC)c(N)c(-c2ccccc2Br)c1C`, for which the inhibition is 9% (inactive).
Under `COC(=O)c1cccc(-c2ccc3c(n2)C(=O)C(N)=CC3=O)n1` stands 91%; under `NC1=C(N)C(=O)c2ccccc2C1=O`, 97%; under `COC1=C(I)C(=O)c2nc(C#N)ccc2C1=O`, 98%.
Next, `COC(=O)c1nnc(C(=O)OC)c(-c2ccc3ccccc3n2)n1`: -21% (inactive); `COc1ccc2nc(C#N)ccc2c1`: -10% (inactive); `O=C1C=C(Br)C(=O)c2ncccc21`: 100%.
In the case of `NC1=CC(=O)c2ccc(-c3cccc(C(=O)O)n3)nc2C1=O`, the inhibition was 98%.
Under `COC(=O)c1nnc(C(=O)OC)c(-c2ccc3c([N+](=O)[O-])c(OC)ccc3n2)n1` stands -12% (inactive); under `COC(=O)c1cccc(-c2ccc3c(n2)C(=O)C(Br)=CC3=O)n1`, 90%; under `COC1=CC(=O)c2nc(C#N)ccc2C1=O`, 98%.
For `O=C(O)c1cccc(-c2ccc3ccc(Br)c(OCc4ccccc4)c3n2)n1`, the inhibition was -8% (inactive).
On to `COc1ccc2nc(C#N)ccc2c1[N+](=O)[O-]`, for which the inhibition was -13% (inactive).
Under `NC1=CC(=O)c2ccc(-c3cc(C(=O)O)ccc3N)nc2C1=O` stands 97%.
Next, `COC1=C(Br)C(=O)c2ncccc2C1=O`: 90%.
Regarding `NC1=CC(=O)c2cccnc2C1=O`, the inhibition is 98%.
`COc1ccc2ncccc2c1[N+](=O)[O-]`: the inhibition is -12% (inactive).
With `COC(=O)c1cc(-c2ccccc2)c(C(=O)OC)c(-c2ccc3ccccc3n2)n1`, the inhibition was -11% (inactive).
Consider `CCOC(=O)c1nc(C(=O)OCC)c(C(=O)OCC)c(-c2ccc(OC)c(OC)c2OCc2ccccc2)c1C`, for which the inhibition was 2% (inactive).
For `COC(=O)c1nc(-c2ccc3c(n2)C(=O)C(Br)=CC3=O)c2[nH]c3ccccc3c2c1C`, the inhibition was 0% (inactive).
Consider `COC(=O)c1cccc(-c2ccc3ccc(Br)c(O)c3n2)n1`, for which the inhibition is 27% (inactive).
Next, `COC1=C(N)C(=O)c2ncccc2C1=O`: 99%.
Turning to `O=C1C(O)=C(O)C(=O)c2ncccc21`, the inhibition was 98%.
Next, `COC(=O)c1nc(C(C)=O)c2[nH]c3ccccc3c2c1C`: 0% (inactive).
In the case of `COC(=O)c1nnc(C(=O)OC)c(-c2ccc3cc(OC)ccc3n2)n1`, the inhibition was -2% (inactive).
Under `O=C1C(Br)=CC(=O)c2ncccc21` stands 97%.
